# Laboratory results reported in ChEMBL document CHEMBL3046804, “Synthesis and fungicidal activity of novel 3-(substituted/unsubstituted phenylselenonyl)-1-ribosyl/deoxyribosyl-1H-1,2,4-triazole” (2012).
# Tested on: Penicillium citrinum
# Assay: Fungitoxicity against Penicillium citrinum assessed as inhibition of mycelia growth at 28 +/- 1 degC at 1000 ug/mL for 96 hr by poisoned food technique
# Format: functional
# Outline: (§1)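 Poisoned food technique in Czapek's agar dishes, with test compound incorporated at 10, 100 or 1000 μg/mL. Fungus inoculated at the dish centre and incubated 96 h at 28 ± 1 °C. Percent inhibition = 100 × (mean hyphal diameter in control − mean hyphal diameter in test) / mean hyphal diameter in control. Three replicate assays per treatment and six replicate controls. Griseofulvin and Dithane M-45 served as standards.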
row,SMILES,inhibition at 1000 µg/mL
1,O=[N+]([O-])c1ccc([Se](=O)(=O)c2ncn([C@@H]3O[C@H](CO)[C@@H](O)[C@H]3O)n2)cc1,86%
2,COC1=CC(=O)C[C@@H](C)[C@]12Oc1c(Cl)c(OC)cc(OC)c1C2=O [GRISEOFULVIN],100%
3,O=[Se](=O)(c1ccccc1)c1ncn([C@H]2C[C@H](O)[C@@H](CO)O2)n1,81%
4,CC(=O)OC[C@H]1O[C@@H](n2cnc([Se](=O)(=O)c3ccccc3)n2)C[C@@H]1OC(C)=O,42%
5,CC(=O)OC[C@H]1O[C@@H](n2cnc([Se](=O)(=O)c3ccc(C)cc3)n2)C[C@@H]1OC(C)=O,42%
6,O=[Se](=O)(c1ccc(Cl)cc1)c1ncn([C@@H]2O[C@H](CO)[C@@H](O)[C@H]2O)n1,97%
7,COc1ccc([Se](=O)(=O)c2ncn([C@H]3C[C@H](O)[C@@H](CO)O3)n2)cc1,76%
8,CC(=O)OC[C@H]1O[C@@H](n2cnc([Se](=O)(=O)c3ccc(Cl)cc3)n2)[C@H](OC(C)=O)[C@@H]1OC(C)=O,53%
9,CC(=O)OC[C@H]1O[C@@H](n2cnc([Se](=O)(=O)c3ccc([N+](=O)[O-])cc3)n2)[C@H](OC(C)=O)[C@@H]1OC(C)=O,62%
10,CC(=O)OC[C@H]1O[C@@H](n2cnc([Se](=O)(=O)c3ccc(Cl)cc3)n2)C[C@@H]1OC(C)=O,51%
11,O=[Se](=O)(c1ccccc1)c1ncn([C@@H]2O[C@H](CO)[C@@H](O)[C@H]2O)n1,89%

# Tested on: Fusarium oxysporum
# Assay: Fungitoxicity against Fusarium oxysporum assessed as inhibition of mycelia growth at 28 +/- 1 degC at 10 ug/mL for 96 hr by poisoned food technique
# Format: functional
# Outline: as §1
row,SMILES,inhibition at 10 µg/mL
1,O=[N+]([O-])c1ccc([Se](=O)(=O)c2ncn([C@@H]3O[C@H](CO)[C@@H](O)[C@H]3O)n2)cc1,35%
2,COC1=CC(=O)C[C@@H](C)[C@]12Oc1c(Cl)c(OC)cc(OC)c1C2=O [GRISEOFULVIN],91%
3,O=[Se](=O)(c1ccccc1)c1ncn([C@H]2C[C@H](O)[C@@H](CO)O2)n1,33%
4,CC(=O)OC[C@H]1O[C@@H](n2cnc([Se](=O)(=O)c3ccccc3)n2)C[C@@H]1OC(C)=O,25%
5,CC(=O)OC[C@H]1O[C@@H](n2cnc([Se](=O)(=O)c3ccc(C)cc3)n2)C[C@@H]1OC(C)=O,26%
6,O=[Se](=O)(c1ccc(Cl)cc1)c1ncn([C@@H]2O[C@H](CO)[C@@H](O)[C@H]2O)n1,44%
7,COc1ccc([Se](=O)(=O)c2ncn([C@H]3C[C@H](O)[C@@H](CO)O3)n2)cc1,65%
8,CC(=O)OC[C@H]1O[C@@H](n2cnc([Se](=O)(=O)c3ccc(Cl)cc3)n2)[C@H](OC(C)=O)[C@@H]1OC(C)=O,14%
9,CC(=O)OC[C@H]1O[C@@H](n2cnc([Se](=O)(=O)c3ccc([N+](=O)[O-])cc3)n2)[C@H](OC(C)=O)[C@@H]1OC(C)=O,30%
10,CC(=O)OC[C@H]1O[C@@H](n2cnc([Se](=O)(=O)c3ccc(Cl)cc3)n2)C[C@@H]1OC(C)=O,15%
11,O=[Se](=O)(c1ccccc1)c1ncn([C@@H]2O[C@H](CO)[C@@H](O)[C@H]2O)n1,50%

# Tested on: Penicillium citrinum
# Assay: Fungitoxicity against Penicillium citrinum assessed as inhibition of mycelia growth at 28 +/- 1 degC at 100 ug/mL for 96 hr by poisoned food technique
# Format: functional
# Outline: as §1
row,SMILES,inhibition at 100 µg/mL
1,O=[N+]([O-])c1ccc([Se](=O)(=O)c2ncn([C@@H]3O[C@H](CO)[C@@H](O)[C@H]3O)n2)cc1,59%
2,COC1=CC(=O)C[C@@H](C)[C@]12Oc1c(Cl)c(OC)cc(OC)c1C2=O [GRISEOFULVIN],94%
3,O=[Se](=O)(c1ccccc1)c1ncn([C@H]2C[C@H](O)[C@@H](CO)O2)n1,74%
4,CC(=O)OC[C@H]1O[C@@H](n2cnc([Se](=O)(=O)c3ccccc3)n2)C[C@@H]1OC(C)=O,32%
5,CC(=O)OC[C@H]1O[C@@H](n2cnc([Se](=O)(=O)c3ccc(C)cc3)n2)C[C@@H]1OC(C)=O,31%
6,O=[Se](=O)(c1ccc(Cl)cc1)c1ncn([C@@H]2O[C@H](CO)[C@@H](O)[C@H]2O)n1,65%
7,COc1ccc([Se](=O)(=O)c2ncn([C@H]3C[C@H](O)[C@@H](CO)O3)n2)cc1,48%
8,CC(=O)OC[C@H]1O[C@@H](n2cnc([Se](=O)(=O)c3ccc(Cl)cc3)n2)[C@H](OC(C)=O)[C@@H]1OC(C)=O,39%
9,CC(=O)OC[C@H]1O[C@@H](n2cnc([Se](=O)(=O)c3ccc([N+](=O)[O-])cc3)n2)[C@H](OC(C)=O)[C@@H]1OC(C)=O,41%
10,CC(=O)OC[C@H]1O[C@@H](n2cnc([Se](=O)(=O)c3ccc(Cl)cc3)n2)C[C@@H]1OC(C)=O,35%
11,O=[Se](=O)(c1ccccc1)c1ncn([C@@H]2O[C@H](CO)[C@@H](O)[C@H]2O)n1,42%

# Tested on: Fusarium oxysporum
# Assay: Fungitoxicity against Fusarium oxysporum assessed as inhibition of mycelia growth at 28 +/- 1 degC at 1000 ug/mL for 96 hr by poisoned food technique
# Format: functional
# Outline: as §1
row,SMILES,inhibition at 1000 µg/mL
1,O=[N+]([O-])c1ccc([Se](=O)(=O)c2ncn([C@@H]3O[C@H](CO)[C@@H](O)[C@H]3O)n2)cc1,81%
2,COC1=CC(=O)C[C@@H](C)[C@]12Oc1c(Cl)c(OC)cc(OC)c1C2=O [GRISEOFULVIN],100%
3,O=[Se](=O)(c1ccccc1)c1ncn([C@H]2C[C@H](O)[C@@H](CO)O2)n1,77%
4,CC(=O)OC[C@H]1O[C@@H](n2cnc([Se](=O)(=O)c3ccccc3)n2)C[C@@H]1OC(C)=O,45%
5,CC(=O)OC[C@H]1O[C@@H](n2cnc([Se](=O)(=O)c3ccc(C)cc3)n2)C[C@@H]1OC(C)=O,45%
6,O=[Se](=O)(c1ccc(Cl)cc1)c1ncn([C@@H]2O[C@H](CO)[C@@H](O)[C@H]2O)n1,100%
7,COc1ccc([Se](=O)(=O)c2ncn([C@H]3C[C@H](O)[C@@H](CO)O3)n2)cc1,91%
8,CC(=O)OC[C@H]1O[C@@H](n2cnc([Se](=O)(=O)c3ccc(Cl)cc3)n2)[C@H](OC(C)=O)[C@@H]1OC(C)=O,55%
9,CC(=O)OC[C@H]1O[C@@H](n2cnc([Se](=O)(=O)c3ccc([N+](=O)[O-])cc3)n2)[C@H](OC(C)=O)[C@@H]1OC(C)=O,65%
10,CC(=O)OC[C@H]1O[C@@H](n2cnc([Se](=O)(=O)c3ccc(Cl)cc3)n2)C[C@@H]1OC(C)=O,54%
11,O=[Se](=O)(c1ccccc1)c1ncn([C@@H]2O[C@H](CO)[C@@H](O)[C@H]2O)n1,82%

# Tested on: Penicillium citrinum
# Assay: Fungitoxicity against Penicillium citrinum assessed as inhibition of mycelia growth at 28 +/- 1 degC at 10 ug/mL for 96 hr by poisoned food technique
# Format: functional
# Outline: as §1
row,SMILES,inhibition at 10 µg/mL
1,O=[N+]([O-])c1ccc([Se](=O)(=O)c2ncn([C@@H]3O[C@H](CO)[C@@H](O)[C@H]3O)n2)cc1,37%
2,COC1=CC(=O)C[C@@H](C)[C@]12Oc1c(Cl)c(OC)cc(OC)c1C2=O [GRISEOFULVIN],90%
3,O=[Se](=O)(c1ccccc1)c1ncn([C@H]2C[C@H](O)[C@@H](CO)O2)n1,65%
4,CC(=O)OC[C@H]1O[C@@H](n2cnc([Se](=O)(=O)c3ccccc3)n2)C[C@@H]1OC(C)=O,23%
5,CC(=O)OC[C@H]1O[C@@H](n2cnc([Se](=O)(=O)c3ccc(C)cc3)n2)C[C@@H]1OC(C)=O,17%
6,O=[Se](=O)(c1ccc(Cl)cc1)c1ncn([C@@H]2O[C@H](CO)[C@@H](O)[C@H]2O)n1,36%
7,COc1ccc([Se](=O)(=O)c2ncn([C@H]3C[C@H](O)[C@@H](CO)O3)n2)cc1,42%
8,CC(=O)OC[C@H]1O[C@@H](n2cnc([Se](=O)(=O)c3ccc(Cl)cc3)n2)[C@H](OC(C)=O)[C@@H]1OC(C)=O,22%
9,CC(=O)OC[C@H]1O[C@@H](n2cnc([Se](=O)(=O)c3ccc([N+](=O)[O-])cc3)n2)[C@H](OC(C)=O)[C@@H]1OC(C)=O,24%
10,CC(=O)OC[C@H]1O[C@@H](n2cnc([Se](=O)(=O)c3ccc(Cl)cc3)n2)C[C@@H]1OC(C)=O,16%
11,O=[Se](=O)(c1ccccc1)c1ncn([C@@H]2O[C@H](CO)[C@@H](O)[C@H]2O)n1,35%

# Tested on: Fusarium oxysporum
# Assay: Fungitoxicity against Fusarium oxysporum assessed as inhibition of mycelia growth at 28 +/- 1 degC at 100 ug/mL for 96 hr by poisoned food technique
# Format: functional
# Outline: as §1
row,SMILES,inhibition at 100 µg/mL
1,O=[N+]([O-])c1ccc([Se](=O)(=O)c2ncn([C@@H]3O[C@H](CO)[C@@H](O)[C@H]3O)n2)cc1,48%
2,COC1=CC(=O)C[C@@H](C)[C@]12Oc1c(Cl)c(OC)cc(OC)c1C2=O [GRISEOFULVIN],95%
3,O=[Se](=O)(c1ccccc1)c1ncn([C@H]2C[C@H](O)[C@@H](CO)O2)n1,42%
4,CC(=O)OC[C@H]1O[C@@H](n2cnc([Se](=O)(=O)c3ccccc3)n2)C[C@@H]1OC(C)=O,33%
5,CC(=O)OC[C@H]1O[C@@H](n2cnc([Se](=O)(=O)c3ccc(C)cc3)n2)C[C@@H]1OC(C)=O,35%
6,O=[Se](=O)(c1ccc(Cl)cc1)c1ncn([C@@H]2O[C@H](CO)[C@@H](O)[C@H]2O)n1,72%
7,COc1ccc([Se](=O)(=O)c2ncn([C@H]3C[C@H](O)[C@@H](CO)O3)n2)cc1,76%
8,CC(=O)OC[C@H]1O[C@@H](n2cnc([Se](=O)(=O)c3ccc(Cl)cc3)n2)[C@H](OC(C)=O)[C@@H]1OC(C)=O,29%
9,CC(=O)OC[C@H]1O[C@@H](n2cnc([Se](=O)(=O)c3ccc([N+](=O)[O-])cc3)n2)[C@H](OC(C)=O)[C@@H]1OC(C)=O,55%
10,CC(=O)OC[C@H]1O[C@@H](n2cnc([Se](=O)(=O)c3ccc(Cl)cc3)n2)C[C@@H]1OC(C)=O,26%
11,O=[Se](=O)(c1ccccc1)c1ncn([C@@H]2O[C@H](CO)[C@@H](O)[C@H]2O)n1,65%
